Test results: ChEMBL document CHEMBL3763117, “Design, synthesis and biological evaluation of imidazo[2,1-b]thiazole and benzo[d]imidazo[2,1-b]thiazole derivatives as Mycobacterium tuberculosis pantothenate synthetase inhibitors” (Bioorg Med Chem, 2016)
≈ marks a conversion by molar mass, not a printed value. Calls of active or inactive are those of the source. The rule behind the calls is not given here.

Experiments:
[1] = target: T1, Pantothenate synthetase (Mycobacterium tuberculosis, UniProt P9WIL5); assay: Inhibition of Mycobacterium tuberculosis pantothenate synthetase using pantoic acid as substrate and beta-alanine as reactant assessed as NAD+ formation by spectrophotmetry in presence of NADH
T1 sequence (P9WIL5 whole entry): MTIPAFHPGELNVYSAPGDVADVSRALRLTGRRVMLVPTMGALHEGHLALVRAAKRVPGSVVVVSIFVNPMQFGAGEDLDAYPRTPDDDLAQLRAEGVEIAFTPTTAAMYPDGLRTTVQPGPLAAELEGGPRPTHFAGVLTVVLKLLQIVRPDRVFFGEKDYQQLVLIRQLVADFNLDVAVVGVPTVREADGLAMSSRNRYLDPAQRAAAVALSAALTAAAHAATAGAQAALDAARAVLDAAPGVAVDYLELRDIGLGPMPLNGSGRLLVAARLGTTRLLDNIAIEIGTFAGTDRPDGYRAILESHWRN
Method in brief: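 Recombinant MTB PS (panC, Rv3602c) expressed in E. coli BL21(DE3). Coupled assay in 100 mM HEPES pH 7.8: 0.4 mM NADH, 5 mM pantoic acid, 5 mM β-alanine, 10 mM ATP, 10 mM MgCl2, 1 mM phosphoenolpyruvate, with myokinase, pyruvate kinase and lactate dehydrogenase. Compounds were tested from 25 µM downward. Reaction was started with PS; NADH depletion was read at 340 nm at 37 °C, background-corrected.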

[2] = test system: Mycobacterium tuberculosis; assay: Antimycobacterial activity against Mycobacterium tuberculosis H37Rv ATCC 27294 after 7 days by microplate Alamar blue assay; assay type: functional; settings: H37Rv ATCC 27294, 168 h
Method in brief: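 MABA against M. tuberculosis H37Rv. Inoculum came from LJ medium, resuspended in 7H9-S (7H9, 0.1% casitone, 0.5% glycerol, OADC), adjusted to McFarland No. 1 and diluted 1:20. Two-fold dilutions spanned 50 to 0.78 µg/mL, in duplicate. Plates ran 7 days at 37 °C, then alamar blue was added overnight. MIC was the lowest concentration preventing the blue-to-pink change.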

[3] = Cytotoxicity against mouse RAW264.7 cells assessed as inhibition of cell viability at 50 uM after 72 hrs by MTT assay; assay type: cell-based; settings: read-out: INH
Method in brief: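 RAW 264.7 mouse macrophages were exposed to compound at 50 µM for 72 h. Viability was read as MTT conversion to formazan.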

[4] = test system: Mycobacterium marinum; assay: Antimycobacterial activity against Mycobacterium marinum ATCC BAA-535 infected in Zebra fish model assessed as reduction in bacterial load at 5 mg/kg, po administered for 7 days measured after 14 days by MPN assay; assay type: functional
Method in brief: (§1)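 Adult zebra fish infected with M. marinum ATCC BAA-535 (grown at 30 °C in Middlebrook 7H9 broth). Oral treatment began 7 days post infection and ran for 7 days. Fish were then sacrificed and homogenised in 7H9 broth. Homogenate was serially diluted to 10^-6, plated in 48-well plates and incubated at 30 °C. Bacterial count was by MPN.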

[5] = test system: Mycobacterium tuberculosis; assay: Antimycobacterial activity against nutrient starved Mycobacterium tuberculosis H37Rv assessed as reduction in bacterial load at 10 ug/ml incubated for 7 days measured after 28 days by microplate reader analysis; assay type: functional
Method in brief: (§2)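 H37Rv grown in 7H9/OADC, pelleted, washed twice and resuspended in PBS. It was starved in sealed bottles at 37 °C for 6 weeks. Cultures were exposed to drug at 10 µg/ml for 7 days at 37 °C. Ten-fold dilutions to 10^-6 in 7H9/OADC were plated in triplicate and incubated 28 days at 37 °C without agitation. Wells with visible growth were scored and MPN calculated.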

[6] = test system: Mycobacterium tuberculosis; assay: Antimycobacterial activity against nutrient starved Mycobacterium tuberculosis H37Rv assessed as reduction in bacterial load for 7 days measured after 28 days by microplate reader analysis; assay type: functional; method in brief: as §2
[7] = test system: Mycobacterium marinum; assay: Antimycobacterial activity against Mycobacterium marinum ATCC BAA-535 infected in Zebra fish model assessed as reduction in bacterial load at 10 mg/kg, po administered for 7 days measured after 14 days by MPN assay; assay type: functional; method in brief: as §1

Cc1nc2sc3ccccc3n2c1C(=O)Nc1ccccc1
IC50 [1]: 1030 nM | MIC [2]: 40.7 µM (≈ 12.5 µg/mL) | cytotoxicity at 72 h, 50 µM [3]: 33.2%

COc1cc(/C=N/NC(=O)c2c(C)nc3sc4ccccc4n23)cc(OC)c1OC
IC50 [1]: 2070 nM | MIC [2]: 29.4 µM (≈ 12.5 µg/mL) | cytotoxicity at 72 h, 50 µM [3]: 16.2%

Cc1nc2sc3ccccc3n2c1C(=O)NNC(=O)c1ccccc1
IC50 [1]: 1100 nM | MIC [2]: 35.7 µM (≈ 12.5 µg/mL) | cytotoxicity at 72 h, 50 µM [3]: 29.7%

CC[C@@H](CO)NCCN[C@@H](CC)CO [ETHAMBUTOL]
IC50 [1]: > 25000 nM | MIC [2]: 7.64 µM (≈ 1.56 µg/mL)

Cc1nc2sccn2c1C(=O)NNC(=O)c1ccccc1
IC50 [1]: 5310 nM | MIC [2]: 40.1 µM (≈ 12 µg/mL) | cytotoxicity at 72 h, 50 µM [3]: 10.3%

COc1cc(/C=N/NC(=O)c2c(C)nc3sccn23)cc(OC)c1OC
IC50 [1]: 5610 nM | MIC [2]: 33.4 µM (≈ 12.5 µg/mL) | cytotoxicity at 72 h, 50 µM [3]: 1.17%

Cc1nc2sccn2c1C(=O)N/N=C/c1ccccc1
IC50 [1]: 580 nM | MIC [2]: 23.2 µM (≈ 6.6 µg/mL) | cytotoxicity at 72 h, 50 µM [3]: 23.1%

Cc1nc2sc3ccccc3n2c1C(=O)N/N=C/c1ccc(N(C)C)cc1
IC50 [1]: 1460 nM | MIC [2]: 4.13 µM (≈ 1.56 µg/mL) | cytotoxicity at 72 h, 50 µM [3]: 12.1%

CO[C@H]1/C=C/O[C@@]2(C)Oc3c(C)c(O)c4c(O)c(c(/C=N/N5CCN(C)CC5)c(O)c4c3C2=O)NC(=O)/C(C)=C\C=C\[C@H](C)[C@H](O)[C@@H](C)[C@@H](O)[C@@H](C)[C@H](OC(C)=O)[C@@H]1C [RIFAMPIN]
Activity [4]: 1.9 deltalog10CFU/ml | Activity [5]: 2.1 deltalog10CFU/ml | MIC [6]: 0.1 µg/mL (≈ 0.122 µM)

NNC(=O)c1ccncc1 [ISONIAZID]
Activity [7]: 1.8 deltalog10CFU/ml | IC50 [1]: > 25000 nM | MIC [2]: 0.72 µM (≈ 0.0987 µg/mL) | Activity [5]: 1.1 deltalog10CFU/ml | MIC [6]: 0.05 µg/mL (≈ 0.365 µM)

Cc1nc2sccn2c1C(=O)N/N=C/c1ccc(C(F)(F)F)cc1
IC50 [1]: 670 nM | MIC [2]: 17.7 µM (≈ 6.25 µg/mL) | cytotoxicity at 72 h, 50 µM [3]: 12.8%

Cc1nc2sccn2c1C(=O)N/N=C/c1ccc(N(C)C)cc1
IC50 [1]: 2500 nM | MIC [2]: 38.2 µM (≈ 12.5 µg/mL) | cytotoxicity at 72 h, 50 µM [3]: 6.75%

Cc1nc2sc3ccccc3n2c1C(=O)N/N=C/c1ccccc1
IC50 [1]: 2150 nM | MIC [2]: 9.35 µM (≈ 3.13 µg/mL) | cytotoxicity at 72 h, 50 µM [3]: 34.6%

Cc1nc2sc3ccccc3n2c1C(=O)NCc1ccccc1
IC50 [1]: 840 nM | MIC [2]: 19.4 µM (≈ 6.25 µg/mL) | cytotoxicity at 72 h, 50 µM [3]: 6.62%

COc1ccc(NC(=O)c2c(C)nc3sccn23)cc1
IC50 [1]: 5830 nM | MIC [2]: 20.7 µM (≈ 5.96 µg/mL) | cytotoxicity at 72 h, 50 µM [3]: 58.7%

CCOc1ccc(NC(=O)c2c(C)nc3sc4ccccc4n23)cc1
IC50 [1]: 2100 nM | MIC [2]: 42 µM (≈ 14.7 µg/mL) | cytotoxicity at 72 h, 50 µM [3]: 52.7%

Cc1nc2sccn2c1C(=O)NNC(=O)c1ccc(Oc2ccccc2)cc1
IC50 [1]: 1230 nM | MIC [2]: 7.96 µM (≈ 3.12 µg/mL) | cytotoxicity at 72 h, 50 µM [3]: 2.98%

Cc1nc2sc3ccccc3n2c1C(=O)N/N=C/c1ccc(Br)cc1
IC50 [1]: 1020 nM | MIC [2]: 15.1 µM (≈ 6.25 µg/mL) | cytotoxicity at 72 h, 50 µM [3]: 10.1%

CC1(C)S[C@@H]2[C@H](NC(=O)[C@H](N)c3ccc(O)cc3)C(=O)N2[C@H]1C(=O)O
Activity [7]: inactive

Cc1nc2sccn2c1C(=O)NCc1ccccc1
IC50 [1]: 1060 nM | MIC [2]: 11.5 µM (≈ 3.13 µg/mL) | cytotoxicity at 72 h, 50 µM [3]: 12.7%

Cc1nc2sccn2c1C(=O)N/N=C/c1ccc(Br)cc1
IC50 [1]: 1200 nM | MIC [2]: 34.4 µM (≈ 12.5 µg/mL) | cytotoxicity at 72 h, 50 µM [3]: 22.2%

Cc1nc2sc3ccccc3n2c1C(=O)NC1CCCCC1
IC50 [1]: 1020 nM | MIC [2]: 19.9 µM (≈ 6.25 µg/mL) | cytotoxicity at 72 h, 50 µM [3]: 13.4%

Cc1nc2sccn2c1C(=O)NC1CCCCC1
IC50 [1]: 2000 nM | MIC [2]: 11.8 µM (≈ 3.12 µg/mL) | cytotoxicity at 72 h, 50 µM [3]: 32.1%

Cc1nc2sccn2c1C(=O)Nc1ccc(Br)cc1
IC50 [1]: 690 nM | MIC [2]: 2.32 µM (≈ 0.78 µg/mL) | cytotoxicity at 72 h, 50 µM [3]: 32.3% | Activity [5]: 2 deltalog10CFU/ml

Cc1ccc(C(=O)NNC(=O)c2c(C)nc3sccn23)cc1
IC50 [1]: 4990 nM | MIC [2]: 5.96 µM (≈ 1.87 µg/mL) | cytotoxicity at 72 h, 50 µM [3]: 39.2% | Activity [5]: 2.1 deltalog10CFU/ml

Cc1nc2sc3ccccc3n2c1C(=O)Nc1ccc(Br)cc1
IC50 [1]: 520 nM | MIC [2]: 16.2 µM (≈ 6.25 µg/mL) | cytotoxicity at 72 h, 50 µM [3]: 20.9%

Cc1ccc(C(=O)NNC(=O)c2c(C)nc3sc4ccccc4n23)cc1
IC50 [1]: 5830 nM | MIC [2]: 17.1 µM (≈ 6.25 µg/mL) | cytotoxicity at 72 h, 50 µM [3]: 53%

Cc1nc2sc3ccccc3n2c1C(=O)NNC(=O)c1cccc2ccccc12
IC50 [1]: 1390 nM | MIC [2]: 15.6 µM (≈ 6.25 µg/mL) | cytotoxicity at 72 h, 50 µM [3]: 32%

Cc1nc2sc3ccccc3n2c1C(=O)NNC(=O)C1CCCCC1
IC50 [1]: 2910 nM | MIC [2]: 17.5 µM (≈ 6.25 µg/mL) | cytotoxicity at 72 h, 50 µM [3]: 45.4%

COc1c(N2C[C@@H]3CCCN[C@@H]3C2)c(F)cc2c(=O)c(C(=O)O)cn(C3CC3)c12 [MOXIFLOXACIN]
Activity [4]: 2.9 deltalog10CFU/ml | MIC [6]: 0.78 µg/mL (≈ 1.94 µM)

Cc1nc2sccn2c1C(=O)Nc1ccccc1
IC50 [1]: 740 nM | MIC [2]: 12.1 µM (≈ 3.12 µg/mL) | cytotoxicity at 72 h, 50 µM [3]: 14.1%

Cc1nc2sccn2c1C(=O)NNC(=O)C1CCCCC1
IC50 [1]: 5380 nM | MIC [2]: 20.4 µM (≈ 6.25 µg/mL) | cytotoxicity at 72 h, 50 µM [3]: 31.2%

Cc1nc2sccn2c1C(=O)NNC(=O)c1cccc2ccccc12
IC50 [1]: 640 nM | MIC [2]: 17.8 µM (≈ 6.25 µg/mL) | cytotoxicity at 72 h, 50 µM [3]: 27.5%

Cc1nc2sc3ccccc3n2c1C(=O)N/N=C/c1ccc(C(F)(F)F)cc1
IC50 [1]: 5310 nM | MIC [2]: 16.5 µM (≈ 6.65 µg/mL) | cytotoxicity at 72 h, 50 µM [3]: 16.1%

Cc1nc2sc3ccccc3n2c1C(=O)NNC(=O)c1ccc(Oc2ccccc2)cc1
Activity [7]: 1.5 deltalog10CFU/ml | IC50 [1]: 530 nM | MIC [2]: 3.53 µM (≈ 1.56 µg/mL) | cytotoxicity at 72 h, 50 µM [3]: 10.4%
